Test [1] in a line: (§1) Inhibition of phosphotidylserine liposome-stimulated sheep brain Dynamin 1 GTPase activity using GTP as substrate by malachite green assay. Type of test: tissue-based, Ovis aries. Summed up:
(§2)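 Native dynamin I from sheep brain (membrane extraction, GST-Amph2-SH3-sepharose affinity), stimulated by sonicated phosphatidylserine liposomes; GTP hydrolysis read as orthophosphate by malachite green. DMSO at most 3.3% final. […] 300 μM is the top concentration tested.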

The species named for test [2] is Rattus norvegicus. Nature of the test: Inhibition of synaptic vesicle endocytosis in Sprague-Dawley rat cerebrum synaptosomes assessed as reduction in depolarisation-stimulated FM4-64 uptake preincubated for 30 mins followed by FM4-64 addition for 2 mins and further depolarised for 2 mins by fluorescent imaging analysis. The format is functional. The settings on record: for inhibition: Synaptosome, time 34.0 min. Summed up:
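Purified rat cerebrum synaptosomes (male, 6–8 weeks) attached to plates at 30 °C in Krebs buffer with 0.1 mM CaCl₂, pH 7.4. Compound or DMSO (1%) for 30 min, then 1 μM FM 4-64 for 2 min, then 80 mM KCl depolarisation for 2 min. Imaged ex 476–524/em 608–742 nm; intensity normalised to control uptake (1.0).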

A short description of test [3]: Inhibition of clathrin-mediated endocytosis in serum-starved human U2OS cells assessed as reduction in Tfn-A594 uptake pretreated for 30 mins followed by Tfn-A594 addition and measured after 8 mins. The format is cell-based. Summed up:
(§3)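 U2OS cells on fibronectin-coated plates, serum-starved 16 h, then compound (usually 6 concentrations, 1–300 μM) or vehicle for 30 min, then Tfn-A594 4 μg mL⁻¹ for 8 min at 37 °C. Surface Tfn acid-stripped (pH 2.8), PFA-fixed, DAPI-stained; automated imaging of integrated Tfn intensity per cell, as % of vehicle. DMSO at most 1%.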

Test [4] in a line: Inhibition of clathrin-mediated endocytosis in human U2OS cells assessed as reduction in Tfn-A594 uptake pretreated for 30 mins. Type of test: cell-based. The method, boiled down: as §3
The species entered for test [5] is Ovis aries. Nature of the test: Competitive inhibition of phosphotidylserine liposome-stimulated sheep brain Dynamin 1 GTPase activity using varying concentrations of Mg2+.GTP as substrate at 3 to 7 uM by Lineweaver-Burk plot analysis. The format is tissue-based. The settings on record: dose 3-7 µM.
The species entered for test [6] is Ovis aries. The test is described as §1. The format is tissue-based. Summed up:
as §2

Test [7] has as its system Mus musculus. Nature of the test: Antiseizure activity against electrically stimulated seizure in C57BL/6 mouse model assessed as increase in current required to provoke seizures at 400 mg/kg, ip pretreated for 30 mins followed by electrical stimulation at 6 Hz. The format is functional, organism-based. Summed up: (§4)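 Mouse 6 Hz corneal stimulation (0.2 ms rectangular pulse, 3 s, varying current). Given ip 30 min before stimulation; DMA 20%/Tween-80 5%/PEG300 75% vehicle for test doses (10, 30, 60 mg kg⁻¹), 0.9% saline for valproate (400 mg kg⁻¹). Seizure scored as stunned/fixed posture, rearing, forelimb clonus or twitching. EC50 current by up-and-down method, 2 mA steps; each mouse used once; Mann–Whitney U vs vehicle.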

The test system of test [8] is Mus musculus. Nature of the test: Antiseizure activity against electrically stimulated seizure in C57BL/6 mouse model assessed as increase in seizures threshold at 10 mg/kg, ip pretreated for 30 mins followed by electrical stimulation at 6 Hz. Type of test: functional, organism-based. The method, boiled down: as §4
The species entered for test [9] is Rattus norvegicus. The experiment in a line: Inhibition of exocytosis in Sprague-Dawley rat brain synaptosome assessed as effect on Ca2+ dependent glutamate release at 80 uM preincubated for 1 mins in presence of NADP followed by glutamate dehydrogenase addition and further stimulated with 4-aminopyridine for 4 mins by spectrofluorimeter. Type of test: functional. The settings on record: time 5.0 min. Summed up: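 Synaptosomes (0.6 mg in 2 ml) in Krebs-like buffer, pH 7.4, 37 °C, containing 1.2 mM CaCl₂ or calcium-free with 1 mM EGTA. Started with 1 mM NADP; glutamate dehydrogenase 50 U added after 1 min; 4-aminopyridine stimulation after 4 min. Released glutamate followed as NADPH fluorescence (ex 340/em 460 nm).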

Test [10] relates to Mus musculus. The experiment in a line: Antiseizure activity against electrically stimulated seizure in C57BL/6 mouse model assessed as increase in seizures threshold at 30 to 60 mg/kg, ip pretreated for 30 mins followed by electrical stimulation at 6 Hz. Type of test: functional, organism-based. The settings on record: dose 30-60 mg/kg. The method, boiled down:
as §4

The species named for test [11] is Ovis aries. The experiment in a line: Inhibition of phosphotidylserine liposome-stimulated sheep brain Dynamin 1 GTPase activity using GTP as substrate at 300 uM by malachite green assay relative to control. The format is tissue-based. Summed up: as §2

pIC50: −log10 of the molar value. Calls of active or inactive are those of the source.

With `O=S(=O)(NCCNC/C=C/c1ccc(Br)cc1)c1ccc2ccccc2c1`, the pIC50 in test [1] was 5.44; in [3], 5.03. Moreover, the inhibition entry in the test listed under Rattus norvegicus [2] was “inactive”.

For the compound `O=S(=O)(NCCNC/C=C/c1ccc(Br)cc1)c1cccc2cnccc12`, the negative logarithm of the IC50 (pIC50) in test [1] is 5.15.

On to `O=S(=O)(NCCCCNC/C=C/c1ccc(Br)cc1)c1cccc2cnccc12`, for which the pIC50 in test [1] is 5.09.

Consider `CN(C)c1cccc2c(S(=O)(=O)NCCNC/C=C/c3ccc(Br)cc3)cccc12`, for which the negative logarithm of the IC50 (pIC50) was 5.41 in [1], 3.90 in the test listed under Rattus norvegicus [2] and 4.54 in [3].

Compound `O=S(=O)(NCCNC/C=C/c1ccc(Cl)cc1)c1cccc2cnccc12` gave a pIC50 in test [1] of 5.04.

On to `O=S(=O)(NCCNC/C=C/c1ccc(Br)cc1)c1cccc2ccccc12`, for which the pIC50 in test [1] is 5.36; in test [3], 4.91. Further, the inhibition entry in the test filed under Rattus norvegicus [2] was “inactive”.

Consider `CN(C/C=C/c1ccc(Br)cc1)CCNS(=O)(=O)c1cccc2ccccc12`, for which, in [1], the negative logarithm of the IC50 (pIC50) is 4.98.

`Cc1ccc(/C=C/CNCCNS(=O)(=O)c2cccc3cnccc23)cc1` showed a pIC50 in test [1] of 4.65.

With `O=C(N/N=C/c1cc(O)c(O)cc1O)c1cc2ccccc2cc1O`, the pIC50 in test [4] was 5.24.

In turn, `CN(C)c1ccc(/C=C/CNCCNS(=O)(=O)c2cccc3cnccc23)cc1` gave a pIC50 in test [1] of 4.70.

The compound `O=S(=O)(NCCNC/C=C/c1ccc(C(F)(F)F)cc1)c1cccc2cnccc12` showed a negative logarithm of the IC50 (pIC50) in test [1] of 4.91.

As for `O=S(=O)(NCCCCCCNC/C=C/c1ccc(Br)cc1)c1cccc2ccccc12`, the pIC50 in test [1] was 5.28; in test [3], 4.57. Also, the inhibition result in the test filed under Rattus norvegicus [2] was “inactive”.

In the case of `CN(C)c1cccc2c(S(=O)(=O)NCCCCCN)cccc12`, the pIC50 in test [1] was 4.35; in the test listed under Rattus norvegicus [2], below 3.52; in [3], 3.69.

Consider `O=S(=O)(c1cccc2cnccc12)N1CCN(C/C=C/c2ccc(Br)cc2)CC1`, for which the pIC50 in test [1] was 4.24.

Consider `O=S(=O)(NCCCCNC/C=C/c1ccc(Br)cc1)c1cccc2ccccc12`, for which the pIC50 in test [1] was 5.52; in test [3], 4.95. The inhibition result in the test listed under Rattus norvegicus [2] was “inactive”.

On to `O=S(=O)(NCCCCCCNC/C=C/c1ccc(Br)cc1)c1cccc2cnccc12`, for which the figures for the pIC50 (in test [1]; in the test listed under Rattus norvegicus [2]; in test [3]) were 5.43, 3.58 and 4.80, respectively. Also, the inhibition result in the test filed under Ovis aries [5] was “Active”.

Consider `O=S(=O)(NCCNC/C=C/c1ccc(F)cc1)c1cccc2cnccc12`, for which the negative-log IC50 (pIC50) in test [1] was 4.69.

`O=S(=O)(NCCNCCCc1ccccc1)c1cccc2cnccc12` had a pIC50 in [1] of 4.52.

As to `NCCNS(=O)(=O)c1cccc2cnccc12`, the inhibition result in the test filed under Ovis aries [6] was “inactive”.

Consider `CC(C)(C)c1ccc(/C=C/CNCCNS(=O)(=O)c2cccc3cnccc23)cc1`, for which the negative-log IC50 (pIC50) in [1] is 5.18.

The compound `O=S(=O)(NCCCNC/C=C/c1ccc(Br)cc1)c1cccc2cnccc12` gave a pIC50 in test [1] of 5.15.

With `CN(C/C=C/c1ccc(Br)cc1)CCN(C)S(=O)(=O)c1cccc2ccccc12`, the pIC50 in [1] was 5.06.

As for `CCCC(CCC)C(=O)O`, the outcome in the test with Mus musculus [7] was Active.

For the compound `O=S(=O)(NCCCNC/C=C/c1ccc(Br)cc1)c1cccc2ccccc12`, the pIC50 in test [1] was 5.46; in the test listed under Rattus norvegicus [2] it was 4.91; in test [3], 4.56. Besides, the inhibition result in the test filed under Ovis aries [5] is “Active”. Further, in the test with Mus musculus [8], the outcome was inactive. Besides, the inhibition entry in the test filed under Rattus norvegicus [9] is “inactive”. Moreover, the result in the test with Mus musculus [10] was Active.

The compound `O=S(=O)(NCCNC/C=C/c1ccc(Br)cc1)c1cccc2cccnc12` had a pIC50 in test [1] of 5.02.

`O=S(=O)(NCCNC/C=C/c1ccccc1)c1cccc2cnccc12` showed a pIC50 in test [1] of 4.42.

For the compound `O=S(=O)(NCCNCCc1ccccc1)c1cccc2cnccc12`, the negative-log IC50 (pIC50) in test [1] is 4.01.

In test [1], `O=C(/C=C/c1ccc(Br)cc1)NCCNS(=O)(=O)c1cccc2cnccc12` showed a pIC50 below 3.52. For the same compound, the inhibition in the test filed under Ovis aries [11] was below 50%.

Usually pIC50 stands for the IC50 on a negative log10 scale, so that one unit is a factor of ten. As usually defined, the inhibition is the relative decrease from the control value, in per cent.

These data come from ChEMBL document CHEMBL5329162, “The sulfonadyns: a class of aryl sulfonamides inhibiting dynamin I GTPase and clathrin mediated endocytosis are anti-seizure in animal models” (RSC Med Chem, 2023).
